Data taken from ChEMBL document CHEMBL4004891, “Antioxidant Properties of Novel Dimers Derived from Natural β-Elemene through Inhibiting H2O2-Induced Apoptosis” (ACS Med Chem Lett, 2017).
Activity calls are given as the source filed them. The rule behind the calls is not given here.

Key:
HUVEC [1] = experiment: Cytoprotective activity against H2O2-induced cell injury in HUVEC assessed as inhibition of apoptosis by measuring necrotic cells at 1 uM pretreated for 24 hrs followed by H2O2-stimulation after 2 hrs by Annexin-V-APC/7AAD staining based flow cytometry (reference value: 0.45%); assay type: functional, Homo sapiens; set-up: scale not given: the % may be the effect or the level left
HUVEC [2] = experiment: Cytoprotective activity against H2O2-induced cell injury in HUVEC assessed as decrease in level of reactive oxygen species pretreated for 24 hrs followed by H2O2-stimulation after 2 hrs by DCFH-DA staining based fluorescence assay; assay type: functional; conditions: Homo sapiens
How it was run: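 DCF fluorescence imaging in HUVECs with or without pretreatment, exposed to H2O2; intensity expressed as percentage of control group fluorescence; means ± SD, n = 3.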

HUVEC [3] = experiment: Cytoprotective activity against H2O2-induced cell injury in HUVEC assessed as inhibition of apoptosis by measuring early apoptotic cells at 1 uM pretreated for 24 hrs followed by H2O2-stimulation after 2 hrs by Annexin-V-APC/7AAD staining based flow cytometry (reference value: 34.96%); assay type: functional, Homo sapiens; set-up: scale not given: the % may be the effect or the level left
HUVEC [4] = experiment: Cytoprotective activity against H2O2-induced cell injury in HUVEC assessed as inhibition of apoptosis by measuring viable cells at 1 uM pretreated for 24 hrs followed by H2O2-stimulation after 2 hrs by Annexin-V-APC/7AAD staining based flow cytometry (reference value: 53.8%); assay type: functional, Homo sapiens
HUVEC [5] = experiment: Cytoprotective activity against H2O2-induced cell injury in HUVEC assessed as inhibition of apoptosis by measuring early apoptotic cells at 0.1 uM pretreated for 24 hrs followed by H2O2-stimulation after 2 hrs by Annexin-V-APC/7AAD staining based flow cytometry (reference value: 34.96%); assay type: functional, Homo sapiens; set-up: scale not given: the % may be the effect or the level left
HUVEC [6] = experiment: Cytoprotective activity against H2O2-induced cell injury in HUVEC assessed as cell survival at 10 uM pretreated for 24 hrs followed by H2O2-stimulation after 2 hrs by MTT assay (reference value: 60.21%); assay type: functional; conditions: Homo sapiens, read-out: Survival
HUVEC [7] = experiment: Cytoprotective activity against H2O2-induced cell apoptosis in HUVEC pretreated for 24 hrs followed by H2O2-stimulation for 2 hrs by Annexin-V-APC/7AAD staining based flow cytometry; assay type: functional; conditions: Homo sapiens
HUVEC [8] = experiment: Cytoprotective activity against H2O2-induced cell injury in HUVEC assessed as level of reactive oxygen species by measuring fluorescence intensity at 0.1 to 10 uM pretreated for 24 hrs followed by H2O2-stimulation after 2 hrs by DCFH-DA staining based fluorescence assay (reference value: 3.3); assay type: functional, Homo sapiens
HUVEC [9] = experiment: Cytoprotective activity against H2O2-induced cell injury in HUVEC assessed as inhibition of apoptosis by measuring early apoptotic cells at 10 uM pretreated for 24 hrs followed by H2O2-stimulation after 2 hrs by Annexin-V-APC/7AAD staining based flow cytometry (reference value: 34.96%); assay type: functional, Homo sapiens; set-up: scale not given: the % may be the effect or the level left
HUVEC [10] = experiment: Cytoprotective activity against H2O2-induced cell injury in HUVEC assessed as decrease in MDA level pretreated for 24 hrs followed by H2O2-stimulation after 2 hrs; assay type: functional, cell-based; conditions: Homo sapiens
How it was run: (§1)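 Pretreatment 24 h at 0.1, 1 and 10 μM before 0.5 mM H2O2 for 2 h in HUVECs; LDH release, MDA content, SOD activity and NO secretion then measured.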

HUVEC [11] = experiment: Cytoprotective activity against H2O2-induced cell injury in HUVEC assessed as cell survival at 0.1 uM pretreated for 24 hrs followed by H2O2-stimulation after 2 hrs by MTT assay (reference value: 60.21%); assay type: functional; conditions: Homo sapiens, read-out: Survival
HUVEC [12] = experiment: Cytoprotective activity against H2O2-induced cell injury in HUVEC assessed as increase in nitric oxide level pretreated for 24 hrs followed by H2O2-stimulation after 2 hrs by DAF-FM-DA probe based fluorescent imaging analysis; assay type: functional; conditions: Homo sapiens; how it was run: as §1
HUVEC [13] = experiment: Cytotoxicity against HUVEC assessed as increase in cell viability at 0.1 to 50 uM after 24 hrs by MTT assay relative to control; assay type: cell-based; conditions: human
How it was run: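 Normal HUVECs incubated 24 h with 0.1−50 μM, no H2O2; viability by MTT assay; means ± SD, n = 3.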

HUVEC [14] = experiment: Effect on total ERK1/2 protein level in HUVEC at 0.1 to 10 uM pretreated for 24 hrs followed by H2O2-stimulation for 2 hrs by western blot analysis; assay type: cell-based; conditions: human
[15] = target: c-Jun N-terminal kinase, JNK (Homo sapiens) (UniProt P45983+P53779+P45984); experiment: Inhibition of H2O2-induced JNK phosphorylation in HUVEC pretreated for 24 hrs followed by H2O2-stimulation after 2 hrs by western blot analysis
HUVEC [16] = experiment: Cytoprotective activity against H2O2-induced cell injury in HUVEC assessed as inhibition of apoptosis by measuring necrotic cells at 10 uM pretreated for 24 hrs followed by H2O2-stimulation after 2 hrs by Annexin-V-APC/7AAD staining based flow cytometry (reference value: 0.45%); assay type: functional, Homo sapiens; set-up: scale not given: the % may be the effect or the level left
HUVEC [17] = experiment: Cytoprotective activity against H2O2-induced cell injury in HUVEC assessed as cell survival at 1 uM pretreated for 24 hrs followed by H2O2-stimulation after 2 hrs by MTT assay (reference value: 60.21%); assay type: functional; conditions: Homo sapiens, read-out: Survival
HUVEC [18] = experiment: Cytoprotective activity against H2O2-induced cell injury in HUVEC assessed as inhibition of apoptosis by measuring viable cells at 0.1 uM pretreated for 24 hrs followed by H2O2-stimulation after 2 hrs by Annexin-V-APC/7AAD staining based flow cytometry (reference value: 53.8%); assay type: functional, Homo sapiens
HUVEC [19] = experiment: Cytoprotective activity against H2O2-induced cell injury in HUVEC assessed as decrease in LDH release pretreated for 24 hrs followed by H2O2-stimulation after 2 hrs; assay type: functional, cell-based; conditions: Homo sapiens; how it was run: as §1
HUVEC [20] = experiment: Cytoprotective activity against H2O2-induced cell injury in HUVEC assessed as inhibition of apoptosis by measuring late apoptotic cells at 10 uM pretreated for 24 hrs followed by H2O2-stimulation after 2 hrs by Annexin-V-APC/7AAD staining based flow cytometry (reference value: 10.78%); assay type: functional, Homo sapiens; set-up: scale not given: the % may be the effect or the level left
HUVEC [21] = experiment: Effect on total JNK protein level in HUVEC at 0.1 to 10 uM pretreated for 24 hrs followed by H2O2-stimulation for 2 hrs by western blot analysis; assay type: cell-based; conditions: human
HUVEC [22] = experiment: Cytoprotective activity against H2O2-induced cell injury in HUVEC assessed as inhibition of apoptosis by measuring necrotic cells at 0.1 uM pretreated for 24 hrs followed by H2O2-stimulation after 2 hrs by Annexin-V-APC/7AAD staining based flow cytometry (reference value: 0.45%); assay type: functional, Homo sapiens; set-up: scale not given: the % may be the effect or the level left
HUVEC [23] = experiment: Cytoprotective activity against H2O2-induced cell injury in HUVEC assessed as increase in SOD activity pretreated for 24 hrs followed by H2O2-stimulation after 2 hrs; assay type: functional, cell-based; conditions: Homo sapiens; how it was run: as §1
HUVEC [24] = experiment: Cytoprotective activity against H2O2-induced cell injury in HUVEC assessed as increase in cell survival pretreated for 24 hrs followed by H2O2-stimulation after 2 hrs by MTT assay; assay type: functional, cell-based; conditions: Homo sapiens
How it was run: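 MTT survival of H2O2-injured HUVECs after pretreatment at 10, 1, 0.1 and 0.01 μM; compared with H2O2-only model group; EC50 derived from concentration–response; means ± SD, n = 3.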

[25] = target: MAP kinase p38 (Homo sapiens) (UniProt O15264+Q15759+Q16539+P53778); experiment: Inhibition of H2O2-induced p38 phosphorylation in HUVEC pretreated for 24 hrs followed by H2O2-stimulation after 2 hrs by western blot analysis
HUVEC [26] = experiment: Cytoprotective activity against H2O2-induced cell injury in HUVEC assessed as cell survival at 0.01 uM pretreated for 24 hrs followed by H2O2-stimulation after 2 hrs by MTT assay (reference value: 60.21%); assay type: functional; conditions: Homo sapiens, read-out: Survival
HUVEC [27] = experiment: Cytoprotective activity against H2O2-induced cell injury in HUVEC assessed as increase in cell viability at 10 uM pretreated for 24 hrs followed by H2O2-stimulation after 2 hrs by MTT assay; assay type: functional, cell-based; conditions: Homo sapiens
HUVEC [28] = experiment: Cytoprotective activity against H2O2-induced cell injury in HUVEC assessed as inhibition of apoptosis by measuring late apoptotic cells at 1 uM pretreated for 24 hrs followed by H2O2-stimulation after 2 hrs by Annexin-V-APC/7AAD staining based flow cytometry (reference value: 10.78%); assay type: functional, Homo sapiens; set-up: scale not given: the % may be the effect or the level left
[29] = target: Mitogen-activated protein kinase; ERK1/ERK2 (Homo sapiens) (UniProt P27361+P28482); experiment: Inhibition of H2O2-induced ERK1/2 phosphorylation in HUVEC pretreated for 24 hrs followed by H2O2-stimulation after 2 hrs by western blot analysis; assay type: protein assay
Sequence of Mitogen-activated protein kinase; ERK1/ERK2 (Homo sapiens) (P27361 whole entry, looked up): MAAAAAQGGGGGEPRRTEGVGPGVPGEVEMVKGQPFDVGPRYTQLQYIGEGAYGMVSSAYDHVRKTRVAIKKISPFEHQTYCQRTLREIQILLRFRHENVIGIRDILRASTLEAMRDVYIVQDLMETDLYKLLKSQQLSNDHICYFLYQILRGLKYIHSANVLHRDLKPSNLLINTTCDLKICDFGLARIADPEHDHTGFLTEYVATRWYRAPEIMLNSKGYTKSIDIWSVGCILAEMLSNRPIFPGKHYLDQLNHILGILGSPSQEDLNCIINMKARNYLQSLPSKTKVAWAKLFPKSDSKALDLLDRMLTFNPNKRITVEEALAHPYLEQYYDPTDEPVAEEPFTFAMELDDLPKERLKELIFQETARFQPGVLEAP
Sequence of Mitogen-activated protein kinase; ERK1/ERK2 (Homo sapiens) (P28482 whole entry, looked up): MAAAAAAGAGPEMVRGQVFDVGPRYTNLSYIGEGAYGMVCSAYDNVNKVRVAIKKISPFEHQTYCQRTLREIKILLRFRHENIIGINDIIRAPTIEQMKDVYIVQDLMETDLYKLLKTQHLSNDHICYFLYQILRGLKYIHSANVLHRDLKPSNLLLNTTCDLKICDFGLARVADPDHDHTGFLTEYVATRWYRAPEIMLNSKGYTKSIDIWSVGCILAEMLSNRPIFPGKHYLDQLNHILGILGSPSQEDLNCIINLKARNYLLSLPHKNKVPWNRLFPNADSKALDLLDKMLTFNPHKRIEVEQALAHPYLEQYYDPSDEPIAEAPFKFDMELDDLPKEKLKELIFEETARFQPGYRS

HUVEC [30] = experiment: Effect on total p38 MAPK protein level in HUVEC at 0.1 to 10 uM pretreated for 24 hrs followed by H2O2-stimulation for 2 hrs by western blot analysis; assay type: cell-based; conditions: human
HUVEC [31] = experiment: Cytoprotective activity against H2O2-induced cell injury in HUVEC assessed as inhibition of apoptosis by measuring late apoptotic cells at 0.1 uM pretreated for 24 hrs followed by H2O2-stimulation after 2 hrs by Annexin-V-APC/7AAD staining based flow cytometry (reference value: 10.78%); assay type: functional, Homo sapiens; set-up: scale not given: the % may be the effect or the level left
HUVEC [32] = experiment: Cytoprotective activity against H2O2-induced cell injury in HUVEC assessed as inhibition of apoptosis by measuring viable cells at 10 uM pretreated for 24 hrs followed by H2O2-stimulation after 2 hrs by Annexin-V-APC/7AAD staining based flow cytometry (reference value: 53.8%); assay type: functional, Homo sapiens

SMILES: C=C[C@]1(C)CC[C@@H](C(=C)COC(=O)/C=C/C(=O)OCC(=C)[C@@H]2CC[C@@](C)(C=C)[C@H](C(=C)C)C2)C[C@H]1C(=C)C
- Activity (HUVEC [1]): 0.18%
- Activity (HUVEC [2]): Dose-dependent effect
- Activity (HUVEC [3]): 23.59%
- Activity (HUVEC [4]): 68.31%
- Activity (HUVEC [5]): 30.92%
- viability at 10 µM (HUVEC [6]): 97%
- Activity (HUVEC [7]): Dose-dependent effect
- Flu intensity (HUVEC [8]): 1.16 - 2.4
- Activity (HUVEC [9]): 12.82%
- Activity (HUVEC [10]): Dose-dependent effect
- viability at 0.1 µM (HUVEC [11]): 76.7%
- Activity (HUVEC [12]): Dose-dependent effect
- Activity (HUVEC [13]): > 90%
- Activity (HUVEC [14]): Non-Toxic
- inhibition [15]: Dose-dependent effect
- Activity (HUVEC [16]): 2.69%
- viability at 1 µM (HUVEC [17]): 85.5%
- Activity (HUVEC [18]): 58.55%
- Activity (HUVEC [19]): Dose-dependent effect
- Activity (HUVEC [20]): 12.71%
- Activity (HUVEC [21]): Non-Toxic
- Activity (HUVEC [22]): 0.3%
- Activity (HUVEC [23]): Dose-dependent effect
- Activity (HUVEC [24]): Dose-dependent effect
- EC50 (HUVEC [24]): 220 nM
- inhibition [25]: Dose-dependent effect
- viability at 0.01 µM (HUVEC [26]): 65.5%
- Activity (HUVEC [27]): Active
- Activity (HUVEC [28]): 7.92%
- inhibition [29]: Dose-dependent effect
- Activity (HUVEC [30]): Non-Toxic
- Activity (HUVEC [31]): 10.22%
- Activity (HUVEC [32]): 71.78%
